≈ marks a conversion by molar mass, not a printed value. Calls of active or inactive are those of the source. The calls are words filed in the database; no cut-off is given here.
Legend:
Format in all cases: functional
Staphylococcus aureus [1] = assay: Antibacterial activity against Staphylococcus aureus ATCC 29213 after 24 hrs by […] dilution method; settings: ATCC 29213, 24 h
Staphylococcus aureus [2] = assay: Antibacterial activity against methicillin resistant Staphylococcus aureus ATCC 33592 after 24 hrs by […] dilution method; settings: ATCC 33592, 24 h
[3] = tested on: Staphylococcus epidermidis; assay: Antibacterial activity against methicillin-susceptible Staphylococcus epidermidis isolate CANWARD-2008 81388 after 24 hrs by […] dilution method; settings: isolate CANWARD-2008 81388, 24 h
[4] = tested on: Staphylococcus epidermidis; assay: Antibacterial activity against methicillin-resistant Staphylococcus epidermidis isolate CAN-ICU 61589 after 24 hrs by […] dilution method; settings: isolate CAN-ICU 61589, 24 h
Enterococcus faecalis = assay: Antibacterial activity against Enterococcus faecalis ATCC 29212 after 24 hrs by […] dilution method; settings: ATCC 29212, 24 h
Enterococcus faecium = assay: Antibacterial activity against Enterococcus faecium ATCC 27270 after 24 hrs by […] dilution method; settings: ATCC 27270, 24 h
Streptococcus pneumoniae = assay: Antibacterial activity against Streptococcus pneumoniae ATCC 49619 after 24 hrs by […] dilution method; settings: ATCC 49619, 24 h
Escherichia coli [5] = assay: Antibacterial activity against Escherichia coli ATCC 25922 after 24 hrs by […] dilution method; settings: ATCC 25922, 24 h
Escherichia coli [6] = assay: Antibacterial activity against gentamicin-resistant Escherichia coli isolate CAN-ICU 61714 after 24 hrs by […] dilution method; settings: isolate CAN-ICU 61714, 24 h
Escherichia coli [7] = assay: Antibacterial activity against amikacin-resistant Escherichia coli isolate CAN-ICU 63074 after 24 hrs by […] dilution method; settings: isolate CAN-ICU 63074, 24 h
Escherichia coli [8] = assay: Antibacterial activity against gentamicin/tobramycin/ciprofloxacin-resistant Escherichia coli isolate CANWARD-2011 97615 harboring AAC3-2A after 24 hrs by […] dilution method; settings: isolate CANWARD-2011 97615, 24 h
Pseudomonas aeruginosa [9] = assay: Antibacterial activity against Pseudomonas aeruginosa ATCC 27853 after 24 hrs by […] dilution method; settings: ATCC 27853, 24 h
Pseudomonas aeruginosa [10] = assay: Antibacterial activity against gentamicin-resistant Pseudomonas aeruginosa isolate CAN-ICU 62308 after 24 hrs by […] dilution method; settings: isolate CAN-ICU 62308, 24 h
Pseudomonas aeruginosa [11] = assay: Antibacterial activity against gentamicin/tobramycin-resistant Pseudomonas aeruginosa isolate CANWARD-2011 96846 after 24 hrs by […] dilution method; settings: isolate CANWARD-2011 96846, 24 h
[12] = tested on: Stenotrophomonas maltophilia; assay: Antibacterial activity against Stenotrophomonas maltophilia isolate CAN-ICU 62584 after 24 hrs by […] dilution method; settings: isolate CAN-ICU 62584, 24 h
Acinetobacter baumannii = assay: Antibacterial activity against Acinetobacter baumannii isolate CAN-ICU 63169 after 24 hrs by […] dilution method; settings: isolate CAN-ICU 63169, 24 h
Klebsiella pneumoniae = assay: Antibacterial activity against Klebsiella pneumoniae ATCC 13883 after 24 hrs by […] dilution method; settings: ATCC 13883, 24 h
Pseudomonas aeruginosa [13] = assay: Antibacterial activity against Pseudomonas aeruginosa PAO1 after 18 hrs by microtiter dilution assay; settings: PAO1, 18 h
How it was run: (§1)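 Broth microdilution following CLSI guidelines. An overnight culture was adjusted to 0.5 McFarland in saline, then diluted 1:50 in Mueller-Hinton broth. This inoculum was added in equal volume to 2-fold serial dilutions of agent in MHB and incubated 18 h at 37 °C. MIC was the lowest concentration with no visible growth.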

Pseudomonas aeruginosa [14] = assay: Antibacterial activity against multidrug/extremely drug-resistant/colistin-susceptible Pseudomonas aeruginosa isolate 100036 after 18 hrs by microtiter dilution assay; settings: isolate 100036, 18 h; how it was run: as §1
Pseudomonas aeruginosa [15] = assay: Antibacterial activity against multidrug/extremely drug-resistant/colistin-susceptible Pseudomonas aeruginosa isolate 101885 after 18 hrs by microtiter dilution assay; settings: isolate 101885, 18 h; how it was run: as §1
Pseudomonas aeruginosa [16] = assay: Antibacterial activity against multidrug/extremely drug-resistant/colistin-susceptible Pseudomonas aeruginosa isolate P259-96918 after 18 hrs by microtiter dilution assay; settings: isolate P259-96918, 18 h; how it was run: as §1
Pseudomonas aeruginosa [17] = assay: Antibacterial activity against multidrug/extremely drug-resistant/colistin-susceptible Pseudomonas aeruginosa isolate P262-101856 after 18 hrs by microtiter dilution assay; settings: isolate P262-101856, 18 h; how it was run: as §1
Pseudomonas aeruginosa [18] = assay: Antibacterial activity against multidrug/extremely drug-resistant/colistin-susceptible Pseudomonas aeruginosa isolate P264-104354 after 18 hrs by microtiter dilution assay; settings: isolate P264-104354, 18 h; how it was run: as §1
Pseudomonas aeruginosa [19] = assay: Antibacterial activity against multidrug/extremely drug-resistant/colistin-resistant Pseudomonas aeruginosa isolate 91433 after 18 hrs by microtiter dilution assay; settings: isolate 91433, 18 h; how it was run: as §1
Pseudomonas aeruginosa [20] = assay: Antibacterial activity against multidrug/extremely drug-resistant/colistin-resistant Pseudomonas aeruginosa isolate 101243 after 18 hrs by microtiter dilution assay; settings: isolate 101243, 18 h; how it was run: as §1
Pseudomonas aeruginosa [21] = assay: Synergistic antibacterial activity against Pseudomonas aeruginosa PAO1 after 18 hrs in presence of minocycline by checkerboard assay
How it was run: (§2)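 Checkerboard in MHB: antibiotic diluted along one axis and adjuvant along the other (10 × 7 matrix). Inoculum was a 1:50 dilution in MHB of a 0.5 McFarland saline suspension; incubated 18 h at 37 °C. Each FIC = concentration in the no-growth well divided by the MIC alone; FIC index = sum of both FICs. ≤0.5 synergy, 0.5–4 no interaction, ≥4 antagonism.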

Pseudomonas aeruginosa [22] = assay: Synergistic antibacterial activity against Pseudomonas aeruginosa PAO1 after 18 hrs in presence of rifampicin by checkerboard assay; how it was run: as §2
Pseudomonas aeruginosa [23] = assay: Antibacterial activity against Pseudomonas aeruginosa PAO1 assessed as ratio of MIC after 25 serial passages to MIC before 25 serial passages by microtiter dilution assay
How it was run: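 Sequential passaging of wild-type PAO1 with single drugs or drug combinations. MIC was tested in MHB for 18 h. Cells from the well at half the MIC were adjusted to 0.5 McFarland in saline, diluted 1:50 in fresh MHB and used for the next MIC test. This was repeated for 25 passages, and the fold change in MIC was plotted against passage number.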

Pseudomonas aeruginosa [24] = assay: Induction of cytoplasmic membrane depolarization in Pseudomonas aeruginosa PAO1 up to 1200 secs by diSC3-5 staining based fluorescence assay
How it was run: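 Mid-log PAO1 washed in 5 mM HEPES pH 7.4 with 20 mM glucose and resuspended to OD600 0.05. Cells were loaded with 0.2 mM EDTA and 0.4 µM diSC3-5 for 2 h at 37 °C in the dark, then equilibrated with 100 mM KCl for 30 min. Agent was added and fluorescence followed at 622/670 nm; agents tested at 32 µg/mL.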

Question: Which results are given for `NC[C@H]1O[C@H](O[C@H]2[C@H](O)[C@@H](O[C@H]3O[C@H](CO)[C@@H](O)[C@H](N)[C@H]3O)[C@H](N)C[C@@H]2N)[C@H](N)C[C@@H]1O` [TOBRAMYCIN]?
Answer: MIC (Staphylococcus aureus [1]): ≤ 0.25 µg/mL; MIC (Staphylococcus aureus [2]): ≤ 0.25 µg/mL; MIC [3]: ≤ 0.25 µg/mL; MIC [4]: 1 µg/mL (≈ 2.14 µM); MIC (Enterococcus faecalis): 8 µg/mL (≈ 17.1 µM); MIC (Enterococcus faecium): 8 µg/mL (≈ 17.1 µM); MIC (Streptococcus pneumoniae): 2 µg/mL (≈ 4.28 µM); MIC (Escherichia coli [5]): 0.5 µg/mL (≈ 1.07 µM); MIC (Escherichia coli [6]): 8 µg/mL (≈ 17.1 µM); MIC (Escherichia coli [7]): 8 µg/mL (≈ 17.1 µM); MIC (Escherichia coli [8]): 128 µg/mL (≈ 274 µM); MIC (Pseudomonas aeruginosa [9]): 0.5 µg/mL (≈ 1.07 µM); MIC (Pseudomonas aeruginosa [10]): 16 µg/mL (≈ 34.2 µM); MIC (Pseudomonas aeruginosa [11]): 256 µg/mL (≈ 548 µM); MIC [12]: > 512 µg/mL; MIC (Acinetobacter baumannii): 32 µg/mL (≈ 68.4 µM); MIC (Klebsiella pneumoniae): ≤ 0.25 µg/mL; MIC (Pseudomonas aeruginosa [13]): 0.25 µg/mL (≈ 0.535 µM); MIC (Pseudomonas aeruginosa [14]): 64 µg/mL (≈ 137 µM); MIC (Pseudomonas aeruginosa [15]): 0.25 µg/mL (≈ 0.535 µM); MIC (Pseudomonas aeruginosa [16]): 128 µg/mL (≈ 274 µM); MIC (Pseudomonas aeruginosa [17]): 512 µg/mL (≈ 1100 µM); MIC (Pseudomonas aeruginosa [18]): 128 µg/mL (≈ 274 µM); MIC (Pseudomonas aeruginosa [19]): 8 µg/mL (≈ 17.1 µM); MIC (Pseudomonas aeruginosa [20]): 256 µg/mL (≈ 548 µM); Activity (Pseudomonas aeruginosa [21]): inactive; Activity (Pseudomonas aeruginosa [22]): inactive; Ratio (Pseudomonas aeruginosa [23]): 256; Activity (Pseudomonas aeruginosa [24]): Dose-dependent effect

Reference: ChEMBL document CHEMBL4014308, “Amphiphilic Tobramycin-Lysine Conjugates Sensitize Multidrug Resistant Gram-Negative Bacteria to Rifampicin and Minocycline” (J Med Chem, 2017)
